This is an account of results in ChEMBL document CHEMBL1153416, “Synthesis and anti-inflammatory properties of 1alpha,25-dihydroxy-16-ene-20-cyclopropyl-24-oxo-vitamin D3, a hypocalcemic, stable metabolite of 1alpha,25-dihydroxy-16-ene-20-cyclopropyl-vitamin D3” (J Med Chem, 2009).

For orientation: IC50 means the concentration that gives 50% inhibition. The term EC50 denotes the concentration giving half of the maximal effect.

The test system of one experiment is Mus musculus. The experiment in a line: Induction of hypercalceimia in orally dosed C57BL/6 mouse administered daily for 4 days by colorimetric assay. The format is functional. The method, boiled down:
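Eight-week-old female C57BL/6 mice, 3 per group, were given one oral dose daily for 4 days in miglyol, at 0.01 to 300 µg/kg. Serum was taken by tail bleed on day 5 and calcium measured colorimetrically.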

For experiment [1], the system named is PBMC. Description: Inhibition of IFN-gamma production in human PBMC after 5 days by ELISA-based mixed lymphocyte reaction assay. The format is functional, cell-based. Particulars: 120 h. In general terms: ELISA stands for enzyme-linked immunosorbent assay.
Experiment [2] deals with PBMC. The experiment in a line: Inhibition of LPS-induced TNFalpha production in human PBMC after 24 hrs by ELISA. The format is functional, cell-based.
Experiment [3] addresses T1, Vitamin D3 receptor (Homo sapiens) (UniProt P11473).
T1 sequence (whole entry): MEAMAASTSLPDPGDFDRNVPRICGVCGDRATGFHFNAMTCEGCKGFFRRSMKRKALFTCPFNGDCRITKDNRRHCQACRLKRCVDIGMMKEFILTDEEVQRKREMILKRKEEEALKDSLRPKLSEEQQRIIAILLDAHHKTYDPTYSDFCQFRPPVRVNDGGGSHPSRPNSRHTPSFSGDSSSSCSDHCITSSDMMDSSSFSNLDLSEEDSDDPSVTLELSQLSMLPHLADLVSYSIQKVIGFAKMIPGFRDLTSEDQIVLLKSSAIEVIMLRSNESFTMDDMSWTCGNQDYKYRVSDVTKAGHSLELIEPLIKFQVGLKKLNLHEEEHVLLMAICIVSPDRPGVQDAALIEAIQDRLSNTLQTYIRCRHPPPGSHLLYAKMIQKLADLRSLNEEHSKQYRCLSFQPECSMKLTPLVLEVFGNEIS
The experiment in a line: Activation of VDR in human PBMC cells assessed as increase in 25-hydroxyvitamin D-24-hydroxylase mRNA expression at 10 pM by RT-PCR. The format is cell-based. The method, boiled down:
(§1)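 PBMCs were isolated from buffy coats on a Ficoll gradient. Agonists were freshly diluted in ethanol, with ethanol in the test conditions at no more than 0.00025%. RNA was DNase-treated to exclude genomic DNA. Transcripts were quantified by RT-PCR and normalized to the GAPDH signal.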

Experiment [4] has as its system PBMC. Description: Inhibition of LPS-induced IL12/23p40 production in human PBMC after 24 hrs by ELISA. The format is functional, cell-based.
Experiment [5] has as its target T2, Vitamin D3 receptor (Homo sapiens, UniProt P11473).
T2 sequence (P11473 whole entry): T1 sequence (whole entry)
Description: Activation of VDR in human THP1 cells assessed as increase in cathelicidin antimicrobial peptide mRNA expression by RT-PCR. The format is cell-based, THP-1.

For experiment [6], the target named is T1, Vitamin D3 receptor (Homo sapiens). Description: Activation of VDR in human PBMC cells assessed as increase in 25-hydroxyvitamin D-24-hydroxylase mRNA expression at 100 pM by RT-PCR. The format is cell-based. The method, boiled down: as §1
Experiment [7] concerns PBMC. Description: Inhibition of LPS-induced IL6 production in human PBMC after 24 hrs by ELISA. The format is functional, cell-based.
Experiment [8] concerns the target T1, Vitamin D3 receptor (Homo sapiens). The experiment in a line: Activation of VDR in human PBMC cells assessed as increase in cathelicidin antimicrobial peptide mRNA expression at 100 pM by RT-PCR. The format is cell-based. The method, boiled down: as §1
The target in experiment [9] is T2, Vitamin D3 receptor. Description: Activation of VDR in human THP1 cells assessed as increase in 25-hydroxyvitamin D-24-hydroxylase mRNA expression by RT-PCR. The format is cell-based, THP-1.
In experiment [10] the target is T1, Vitamin D3 receptor (Homo sapiens). The experiment in a line: Activation of VDR in human PBMC cells assessed as increase in cathelicidin antimicrobial peptide mRNA expression at 10 pM by RT-PCR. The format is cell-based. The method, boiled down: as §1

The structures appear in SMILES notation. The source made the active and inactive calls. The calls are words filed in the database; no cut-off is given here.

For `C=C1/C(=C\C=C2/CCC[C@]3(C)[C@@H]([C@H](C)CCCC(C)(C)O)CC[C@@H]23)C[C@@H](O)C[C@@H]1O` [CALCITRIOL], the MTD in the experiment on Mus musculus is 0.3 µg/kg.
As for `C=C1/C(=C\C=C2/CCC[C@]3(C)C(C4(CC#CC(C)(C)O)CC4)=CC[C@@H]23)C[C@@H](O)C[C@@H]1O`, the IC50 in the experiment with PBMC [1] worked out at 0.034 nM; with PBMC [2], 0.001 nM.
In the case of `C=C1/C(=C\C=C2/CCC[C@]3(C)C(C4(CCC(=O)C(C)(C)O)CC4)=CC[C@@H]23)C[C@@H](O)C[C@@H]1O`, the outcome in [3], in experiment [6], in experiment [8] and in [10] was Active. Further, the half-inhibitory concentration (IC50) in the experiment with PBMC [1] was 0.025 nM; in the experiment with PBMC [4], less than 0.001 nM; in the experiment on PBMC [7], 3.5 nM. In addition, the EC50 on Vitamin D3 receptor [5] and on Vitamin D3 receptor [9] was 0.69 nM in each case. For the same compound, in the experiment with Mus musculus, the MTD was 3 µg/kg.
Turning to `C[C@]12CCC/C(=C\C=C3C[C@@H](O)C[C@H](O)C3)[C@@H]1CC=C2C1(C/C=C/C(O)(C(F)(F)F)C(F)(F)F)CC1`, the IC50 is 0.012 nM in the experiment on PBMC [1] and greater than 100 nM in the experiment with PBMC [2].
Consider `CC(C)(O)C#CCC1(C2=CC[C@H]3/C(=C/C=C4C[C@@H](O)C[C@H](O)C4)CCC[C@]23C)CC1`, for which the half-inhibitory concentration (IC50) in the experiment on PBMC [1] worked out at 0.025 nM; in the experiment with PBMC [2] it was 0.001 nM.
The like results for `C=C1/C(=C\C=C2/CCC[C@]3(C)C(C4(C/C=C/C(O)(C(F)(F)F)C(F)(F)F)CC4)=CC[C@@H]23)C[C@@H](O)C[C@@H]1F` were, in that order, 0.065 nM and greater than 100 nM.
The like results for `C=C1/C(=C\C=C2/CCC[C@]3(C)C(C4(CC#CC(O)(C(F)(F)F)C(F)(F)F)CC4)=CC[C@@H]23)C[C@@H](O)C[C@@H]1O` were, in that order, 0.045 nM and 1 nM.
As to `C=C1/C(=C\C=C2/CCC[C@]3(C)C(C4(C/C=C/C(O)(C(F)(F)F)C(F)(F)F)CC4)=CC[C@@H]23)C[C@@H](O)C[C@@H]1O`, the 50% inhibitory concentration (IC50) in the experiment with PBMC [1] was 0.04 nM; in the experiment on PBMC [2], greater than 100 nM.
Take `C=C1/C(=C\C=C2/CCC[C@]3(C)C(C4(CCCC(C)(C)O)CC4)=CC[C@@H]23)C[C@@H](O)C[C@@H]1O`: the result in experiment [3], in experiment [6], in experiment [8] and in experiment [10] was Active. Further, the half-inhibitory concentration (IC50) with PBMC [4] is less than 0.001 nM; with PBMC [7] it was 3.2 nM. In addition, the concentration giving a half-maximal response (EC50) on Vitamin D3 receptor [5] and at Vitamin D3 receptor [9] was 0.68 nM in each case. In addition, the MTD in the experiment with Mus musculus was 1 µg/kg.
With `C[C@]12CCC/C(=C\C=C3C[C@@H](O)C[C@H](O)C3)[C@@H]1CC=C2C1(CC#CC(O)(C(F)(F)F)C(F)(F)F)CC1`, the figures for the IC50 in the experiment on PBMC [1] and with PBMC [2] were 0.014 nM and greater than 100 nM, respectively.
For `C=C1/C(=C\C=C2/CCC[C@]3(C)C(C4(CC#CC(C)(C)O)CC4)=CC[C@@H]23)C[C@@H](O)C[C@@H]1F`, the 50% inhibitory concentration (IC50) in the experiment on PBMC [1] was 0.016 nM; in the experiment with PBMC [2], greater than 100 nM.
